Screening data (PubChem BioAssay)
PolyA inhibitor = inhibitors of polyadenylation in S. cerevisiae | S. cerevisiae SKY197-pL101 polyadenylation reporter, beta-gal luminescence; efflux-impaired pdr1/pdr3 knockout yeast; score 100 = 6 SD above DMSO | activity score, % at 12 µM | actives 0.02% (n = 300,000) | AID 1875;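 active means lowest replicate activity score at least 50, where 100 means six control SD above control mean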;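 further: yeast exposed to compound for 9 h at 30 °C; higher score means more reporter readthrough which indicates perturbed polyadenylation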
Mot1-301 SUMO = SUMOylation pathway inhibition by Mot1-301 growth rescue | growth rescue, % at 18.8 µM | S. cerevisiae Mot1-301 growth rescue, ATP luminescence, 38.5C; percent above DMSO median, 100 means doubled | actives 1% (n = 320,000) | AID 2716;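 active means every valid replicate shows activation above 250% relative to neutral control wells; inactive means the rest, any valid replicate at or below 250%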;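 further: OY570 slx delta 5 strain wells were the positive control but not used for scaling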
IMP-1 inh = blocks Pseudomonas aeruginosa IMP-1 metallo-beta-lactamase | inhibition, % at 5.6 µM | actives 0.45% (n = 290,000) | purified IMP-1, nitrocefin hydrolysis, epi-absorbance fluorescence;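 active means inhibition above the mean plus 3 SD of all compounds in the same screening run, cut at about 4.5% in these data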;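 further: 0% = IMP-1 with DMSO and 100% = DMSO wells lacking enzyme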
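System: purified recombinant IMP-1 beta-lactamase. Medium: Zinc- and detergent-supplemented HEPES buffer, pH 7.1. Compound: one 5.6 µM dose […]. Schedule: 15 min preincubation plus 25 min reaction at 25 °C. Technique: Epi-absorbance fluorescence, 480 nm excitation, 530 nm emission.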
VIM-2 inhibitor = inhibitors of Pseudomonas aeruginosa VIM-2 metallo-beta-lactamase. purified VIM-2, nitrocefin hydrolysis, epi-absorbance fluorescence. actives 0.89% (n = 290,000). inhibition, % at 5.6 µM;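 active means inhibition above the mean of all tested compounds plus 3 SD, cutoff set per screening run, cut at about 7.5% in these data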;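 further: red hydrolysis product quenches plate fluorescence so inhibitors raise well fluorescence; 0% = enzyme with DMSO and 100% = DMSO without enzyme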
NALP1 yeast inh = blocks the NALP1 inflammasome reconstituted in yeast; S. cerevisiae NALP1/ASC/caspase-1 growth, X-gal OD620, 72 h; inhibition, % at 10 µM; actives 0.61% (n = 280,000); AID 2071; in the data active means inhibition mostly above about 24%, no sharp cut-off; inactive means mostly below about 32%
NALP3 yeast inh = inhibitors of NALP3 inflammasome in yeast | Yeast reconstituted NLRP3/ASC/caspase-1, beta-gal luminescence, 24 h | inhibition, % at 10 µM | actives 0.39% (n = 330,000) | AID 2825;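 active means inhibition of 50% or more; inactive means inhibition below 50%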;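 further: plate controls were induced DMSO wells for no effect and uninduced yeast grown without galactose for full effect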
Yeast Mot1 SUMO = SUMO pathway inhibitors in yeast Mot1-301 growth | growth activity, percent, % at 42 µM | AID 493004 | 2,300 tested, under 10 active | S. cerevisiae Mot1-301 galactose growth, ATP luminescence, 24 h; -100 = growth of slx-deleted rescue strain | shares compounds with Mot1-301 SUMO;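 active means Signal drops as the depositor expects, and the fitted half-maximal dose is no more than ten times the top valid tested dose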;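 further: more negative values mean stronger growth rescue toward the control strain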
An asterisk follows results filed as active; x = no result given; + = active, no number; ! = a repeat was not active; [ ] = another dose, or the depositor's remark. The list is not random: actives were taken first. Their share in the collection is about 2.9%.

SMILES | PolyA inhibitor | Mot1-301 SUMO | IMP-1 inh | VIM-2 inhibitor | NALP1 yeast inh | NALP3 yeast inh | Yeast Mot1 SUMO
O=C(CSc1cccc[n+]1[O-])N1CCc2ccccc21 | 15.0 | 898.4* | -3.1 | -2.9 | -3.2 | 0.5 | -0.6
CC(=O)c1ccc(OCc2cc(C(=O)NC(C)CCn3cccn3)no2)cc1 (stereo unspecified) | 5.1 | 0.5 | -2.9 | -1.1 | -7.8 | 3.7 | x
O=C(Cn1cc(C(F)(F)F)cc(Cl)c1=O)Nc1cccc(S(=O)(=O)N2CCCCC2)c1 | x | -8.2 | x | x | x | -0.8 | x
Cc1ccc(S(=O)(=O)/N=C(/Nc2ccc([N+](=O)[O-])cc2[N+](=O)[O-])c2ccccc2)cc1 | x | 415.4* | x | x | x | -11.1 | -0.9
Cc1cc(C)c(NC(=O)CNC(=O)c2cc([N+](=O)[O-])ccc2N2CCOCC2)c(C)c1 | 32.5 | 507.3* | x | x | x | 28.9 | -0.1
CC(=O)c1ccc(NC(=O)CSc2nnc(-c3ccco3)o2)cc1 | 9.5 | 426.1* | -1.3 | 0.3 | -3.5 | 0.5 | 0.0
C/C=C(\C)C(=O)N1CCC(C(=O)c2ccccc2)CC1 | -15.1 | 142.0 | -2.0 | -0.6 | 9.4 | 11.0 | x
CCOC(=O)C1(CCOc2ccccc2)CCN(Cc2cccc(OC)c2OC)CC1 | -11.4 | -3.6 | 0.4 | 0.3 | 16.9 | 19.7 | x
O=C(O)C1=C[C@@H](C2CCCCC2)C[C@@H](OCc2ccc(CO)cc2)O1 | -12.0 | -8.7 | -1.6 | 1.7 | -4.7 | 24.1 | x
CC(C)N1CCc2c(sc(NC(=O)c3nc4ccccc4s3)c2C(N)=O)C1 | -7.2 | -6.7 | -2.7 | -1.4 | -21.7 | 46.9 | x
CCOC(=O)c1c(C)n(C)c2cc(-c3ccc(C)cc3)c(O)cc12 | 7.7 | 644.8* | -1.4 | -0.8 | 48.5 | 1.3 | 0.0
CCOc1ccccc1NC(=S)NCc1ccccc1 | -5.5 | -9.0 | -2.5 | -1.4 | 2.3 | 31.3 | x
O=c1c([N+](=O)[O-])c(NCCN2CCCCCC2)c2ccccc2n1-c1ccccc1 | 7.3 | 1.9 | -2.2 | 0.0 | 18.1 | -1.3 | x
C=CCn1c(CNC(=O)c2ccccc2F)nnc1SCC(=O)N1CCOCC1 | 0.1 | 1.5 | 0.1 | 2.4 | 22.5 | 10.5 | x
CCC(C)(C)n1nnnc1C(c1ccncc1)N1CCC(Cc2ccccc2)CC1 (stereo unspecified) | -4.1 | 30.1 | -2.7 | -3.7 | 4.5 | -8.1 | x
CC1CCc2c(C(=O)NCCN3CCOCC3)csc2C1 (stereo unspecified) | 1.9 | -3.7 | -2.7 | -2.6 | -20.2 | 20.2 | x
CCOC(=O)Nc1sc(=S)n(C)c1C | -7.2 | 509.4* | -0.8 | 0.9 | 34.0 | 11.6 | -0.1
COc1ccc(CN2C(=O)C(=O)N(CC(N)=O)C2=O)cc1 | 13.0 | 719.3* | -3.8 | -2.7 | -21.5 | 10.0 | 0.5
C[C@]12CC[C@H]3C(=CCc4cc(O)ccc43)[C@@H]1CCC2=O | -5.6 | 538.1*! | -3.7 | -2.6 | 13.9 | 29.7 | 0.1
O=C(/C=C/c1ccccc1Cl)Nc1cccc(O)c1 | 18.6 | -25.6 | -2.8 | -1.8 | 15.5 | 15.2 | x
O=C(c1ccc2c(=O)n(Cc3ccccc3Cl)c(=S)[nH]c2c1)N1CCOCC1 | 14.8 | 422.5* | -4.8 | -2.8 | -8.6 | -7.8 | 0.6
COc1ccc(S(=O)(=O)N2CCN(Cc3ccc4c(c3)OCO4)CC2)cc1F | -1.0 | 38.6 | -1.1 | 0.7 | 19.8 | 23.4 | x
CC(=O)c1nc(N2C(=O)CC(Cc3cc(C)cc(C)c3)C2=O)sc1C (stereo unspecified) | -4.5 | 2.9 | 0.6 | -1.0 | 22.5 | 14.1 | x
O=C(COc1cccc(Cl)c1)N/N=C\c1cc2ccccc2nc1Cl | 7.4 | -5.5 | -1.9 | -2.6 | 50.8 | 5.0 | x
N#CCCN(C(=O)COC(=O)CCNS(=O)(=O)c1ccccc1)c1ccccc1 | x | 6.1 | x | x | x | 12.8 | x
SMILES | PolyA inhibitor | Mot1-301 SUMO | IMP-1 inh | VIM-2 inhibitor | NALP1 yeast inh | NALP3 yeast inh | Yeast Mot1 SUMO
Cc1ccccc1OCC(=O)NNC(=O)Cn1[nH]c(=O)c2ccccc2c1=O | x | -12.9 | x | x | x | 7.5 | x
CC(C(=O)NCCN1CCOCC1)(c1ccccc1)c1ccccc1 | -0.6 | 667.2* | -1.4 | -4.8 | -7.1 | 5.9 | 0.3
CCC(C)(C)n1nnnc1C(c1cccnc1)N1CCC(Cc2ccccc2)CC1 (stereo unspecified) | -104.2 | 593.6* | -2.9 | -2.1 | 11.3 | 7.3 | 0.6
CCCCn1c(N)c(N(CCOC)C(=O)c2cnccn2)c(=O)[nH]c1=O | -2.7 | 765.4* | x | x | x | -2.6 | 0.9
C=CCOc1ccccc1CN1CCCC(CCC(=O)N(C)CCc2ccccn2)C1 (stereo unspecified) | -8.1 | 681.8* | -1.3 | -2.2 | -3.1 | 17.5 | -0.1[21 µM]
CC(CN1CCCCCC1)C(=O)NN (stereo unspecified) | -7.1 | 674.0* | -2.0 | -1.9 | 8.5 | -2.0 | 0.8
O=C(Nc1cc2c(cc1[N+](=O)[O-])OCCO2)c1cccnc1 | x | 3.3 | x | x | x | 33.3 | x
O=C1CC(N(CCc2ccccc2)C(=S)Nc2ccccc2)C(=O)N1c1ccc(F)cc1 (stereo unspecified) | -5.9 | 699.6* | -3.0 | -3.2 | -14.4 | 1.9 | 0.2
CCN1CCN(c2ccc(S(=O)(=O)N3CCOCC3)cc2NC(=O)/C=C/c2ccc([N+](=O)[O-])cc2)CC1 | 17.4 | 0.8 | x | x | x | 4.0 | x
COc1ccc(N2C(=O)CSC2c2ccc([N+](=O)[O-])cc2)cc1 (stereo unspecified) | -16.3 | 580.5* | 0.6 | 1.6 | 22.7 | 16.2 | 0.9
O=C(CSc1ncn[nH]1)Nc1cccc(S(=O)(=O)N2CCCCCC2)c1 | 16.3 | 499.1* | -3.2 | -0.1 | 20.5 | -0.4 | 0.0
COCC(C)n1c(C)cc(C(=O)CSc2ccc(NC(C)=O)cc2)c1C (stereo unspecified) | 4.4 | + | -1.8 | -4.2 | 38.4 | 14.7 | -0.5
CC(=O)c1cccc(NC(=O)C23CC4CC(C2)CC(n2cncn2)(C4)C3)c1 | 0.3 | -8.0 | -1.4 | -5.2 | 28.7 | 14.8 | x
Cc1cc(C)cc(NC(=S)N2CCC(NC(=O)c3ccco3)CC2)c1 | -3.2 | 32.4 | 1.8 | -0.1 | 3.0 | 17.7 | x
O=C(CNC(=O)c1ccc(Cl)cc1)NNc1c(F)c(F)cc(F)c1F | x | -4.6 | x | x | x | 0.3 | x
CN(C(=O)c1cccc(NC(=O)Cc2cccc([N+](=O)[O-])c2)c1)C1CC1 | x | 6.3 | x | x | x | 3.0 | x
Cc1ccc(NC(=O)COC(=O)c2ccc3c(c2)OCO3)c(C)c1 | -14.0 | -19.4 | 0.2 | -1.1 | -1.7 | 21.2 | x
CN1CC2(C)OC(=O)C(Cl)=C2CC1c1ccccc1 (stereo unspecified) | -19.5 | 430.6* | -1.2 | -3.5 | 22.3 | 7.0 | -0.8
COc1ccc(OC)c(NS(=O)(=O)c2ccc(Br)s2)c1 | 2.3 | -2.9 | -3.8 | -3.2 | -6.1 | -11.7 | x
COC(=O)c1ccc(N2C(=O)CC(NCc3ccccc3)C2=O)cc1 (stereo unspecified) | 5.1 | + | -1.1 | -0.5 | 21.1 | 5.1 | 0.5
CCOCCn1c(COc2ccc(C)cc2)nc2ccccc21 | -9.2 | 11.9 | -4.2 | -0.1 | 39.4 | 31.7 | x
